Columns and labels:
[1] = target: T1, Histone-lysine N-methyltransferase EHMT2 (Homo sapiens, UniProt Q96KQ7); assay: Inhibition of human G9a enzyme using histone monomethyl-H3K9 peptide as substrate incubated for 1 hr in presence of SAM by TR-FRET assay
T1 sequence (Q96KQ7 whole entry): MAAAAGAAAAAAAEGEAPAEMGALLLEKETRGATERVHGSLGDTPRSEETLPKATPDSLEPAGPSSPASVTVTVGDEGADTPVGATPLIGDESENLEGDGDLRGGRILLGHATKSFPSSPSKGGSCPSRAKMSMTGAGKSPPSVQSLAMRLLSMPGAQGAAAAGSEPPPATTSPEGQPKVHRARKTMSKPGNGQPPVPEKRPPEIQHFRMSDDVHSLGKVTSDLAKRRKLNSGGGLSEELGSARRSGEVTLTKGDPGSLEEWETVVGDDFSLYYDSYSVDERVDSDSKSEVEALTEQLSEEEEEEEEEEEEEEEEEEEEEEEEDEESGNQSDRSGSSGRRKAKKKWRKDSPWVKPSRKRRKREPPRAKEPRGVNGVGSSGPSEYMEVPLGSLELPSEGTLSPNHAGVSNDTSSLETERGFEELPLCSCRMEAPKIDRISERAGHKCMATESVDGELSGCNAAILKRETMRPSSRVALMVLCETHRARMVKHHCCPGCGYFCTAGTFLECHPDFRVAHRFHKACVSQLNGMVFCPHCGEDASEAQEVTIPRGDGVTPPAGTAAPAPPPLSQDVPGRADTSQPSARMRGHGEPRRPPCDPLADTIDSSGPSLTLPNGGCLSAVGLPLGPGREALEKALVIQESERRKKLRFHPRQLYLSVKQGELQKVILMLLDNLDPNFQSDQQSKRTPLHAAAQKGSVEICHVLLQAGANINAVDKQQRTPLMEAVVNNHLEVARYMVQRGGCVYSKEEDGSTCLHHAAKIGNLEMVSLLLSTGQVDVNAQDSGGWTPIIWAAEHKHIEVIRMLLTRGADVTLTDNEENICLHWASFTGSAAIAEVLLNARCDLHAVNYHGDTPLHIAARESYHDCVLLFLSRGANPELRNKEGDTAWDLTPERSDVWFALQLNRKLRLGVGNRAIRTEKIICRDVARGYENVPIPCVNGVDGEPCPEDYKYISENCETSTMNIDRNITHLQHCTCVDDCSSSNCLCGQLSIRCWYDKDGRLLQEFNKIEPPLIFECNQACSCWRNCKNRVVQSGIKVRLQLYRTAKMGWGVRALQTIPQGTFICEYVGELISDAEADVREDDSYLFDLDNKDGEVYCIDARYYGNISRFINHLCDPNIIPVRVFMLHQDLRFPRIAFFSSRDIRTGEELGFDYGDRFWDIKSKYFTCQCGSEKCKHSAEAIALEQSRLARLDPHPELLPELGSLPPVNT

Histone deacetylase 1 = Histone deacetylase 1 (Homo sapiens, UniProt Q13547); assay: Inhibition of full length human C-terminal His-tagged/C-terminal Flag-tagged HDAC1 using fluorogenic acetylated peptide as substrate incubated for 30 mins by fluorescence plate reader assay
Sequence of Histone deacetylase 1 (Q13547 whole entry): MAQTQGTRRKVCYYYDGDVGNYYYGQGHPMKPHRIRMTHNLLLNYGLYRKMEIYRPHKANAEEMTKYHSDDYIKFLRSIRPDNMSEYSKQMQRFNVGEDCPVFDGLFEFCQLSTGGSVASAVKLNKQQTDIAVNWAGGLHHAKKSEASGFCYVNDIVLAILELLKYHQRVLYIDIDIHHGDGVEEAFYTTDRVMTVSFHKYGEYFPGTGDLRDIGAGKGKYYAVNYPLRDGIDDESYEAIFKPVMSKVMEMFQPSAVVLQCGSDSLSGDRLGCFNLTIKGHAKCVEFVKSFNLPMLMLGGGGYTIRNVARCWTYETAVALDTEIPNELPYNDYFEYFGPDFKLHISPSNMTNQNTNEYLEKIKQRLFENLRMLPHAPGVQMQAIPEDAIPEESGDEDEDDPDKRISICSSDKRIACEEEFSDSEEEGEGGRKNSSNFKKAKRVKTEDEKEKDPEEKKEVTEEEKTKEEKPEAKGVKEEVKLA

[2] = target: T2, Protein deacetylase HDAC6 (Homo sapiens, UniProt Q9UBN7); assay: Inhibition of full length human N-terminal GST-tagged HDAC6 using fluorogenic acetylated peptide as substrate incubated for 30 mins by fluorescence plate reader assay
T2 sequence (Q9UBN7 whole entry): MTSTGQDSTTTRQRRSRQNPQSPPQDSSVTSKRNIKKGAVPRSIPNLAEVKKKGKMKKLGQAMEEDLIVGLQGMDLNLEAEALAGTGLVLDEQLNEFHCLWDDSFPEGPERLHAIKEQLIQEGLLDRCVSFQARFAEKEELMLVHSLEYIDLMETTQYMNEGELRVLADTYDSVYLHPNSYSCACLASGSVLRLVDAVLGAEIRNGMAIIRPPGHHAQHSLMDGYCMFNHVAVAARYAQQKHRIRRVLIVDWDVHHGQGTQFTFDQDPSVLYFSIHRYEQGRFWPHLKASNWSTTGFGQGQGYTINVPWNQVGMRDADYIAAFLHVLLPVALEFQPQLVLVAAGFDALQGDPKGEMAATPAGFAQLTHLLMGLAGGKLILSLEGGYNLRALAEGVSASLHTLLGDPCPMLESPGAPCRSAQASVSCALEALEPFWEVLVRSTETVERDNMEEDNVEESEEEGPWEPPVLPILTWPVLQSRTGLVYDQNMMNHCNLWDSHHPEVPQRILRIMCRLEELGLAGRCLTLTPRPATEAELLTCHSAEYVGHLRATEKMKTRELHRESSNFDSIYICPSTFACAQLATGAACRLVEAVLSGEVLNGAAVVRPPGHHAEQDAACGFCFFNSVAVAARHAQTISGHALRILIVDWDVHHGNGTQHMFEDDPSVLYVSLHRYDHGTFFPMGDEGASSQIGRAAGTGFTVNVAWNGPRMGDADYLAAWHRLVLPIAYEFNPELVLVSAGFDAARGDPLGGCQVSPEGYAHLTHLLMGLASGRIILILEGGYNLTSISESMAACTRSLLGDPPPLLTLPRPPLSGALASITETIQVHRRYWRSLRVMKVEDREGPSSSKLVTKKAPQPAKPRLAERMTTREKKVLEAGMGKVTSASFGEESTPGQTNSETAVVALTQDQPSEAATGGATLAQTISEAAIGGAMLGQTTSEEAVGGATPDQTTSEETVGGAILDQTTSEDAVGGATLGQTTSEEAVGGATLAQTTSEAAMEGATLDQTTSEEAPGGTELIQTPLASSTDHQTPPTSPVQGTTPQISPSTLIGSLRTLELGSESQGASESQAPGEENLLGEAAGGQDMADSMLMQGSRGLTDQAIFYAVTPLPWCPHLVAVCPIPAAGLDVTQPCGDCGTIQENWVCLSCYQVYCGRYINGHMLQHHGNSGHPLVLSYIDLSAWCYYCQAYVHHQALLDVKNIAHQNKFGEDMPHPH

[3] = target: DNA (cytosine-5)-methyltransferase 1 (Homo sapiens, UniProt P26358); assay: Inhibition of human DNMT1 enzyme using polydeoxy-inosine polydeoxy-cytosine DNA as substrate incubated for 15 mins in presence of SAM by TR-FRET assay
Sequence of DNA (cytosine-5)-methyltransferase 1 (P26358 whole entry): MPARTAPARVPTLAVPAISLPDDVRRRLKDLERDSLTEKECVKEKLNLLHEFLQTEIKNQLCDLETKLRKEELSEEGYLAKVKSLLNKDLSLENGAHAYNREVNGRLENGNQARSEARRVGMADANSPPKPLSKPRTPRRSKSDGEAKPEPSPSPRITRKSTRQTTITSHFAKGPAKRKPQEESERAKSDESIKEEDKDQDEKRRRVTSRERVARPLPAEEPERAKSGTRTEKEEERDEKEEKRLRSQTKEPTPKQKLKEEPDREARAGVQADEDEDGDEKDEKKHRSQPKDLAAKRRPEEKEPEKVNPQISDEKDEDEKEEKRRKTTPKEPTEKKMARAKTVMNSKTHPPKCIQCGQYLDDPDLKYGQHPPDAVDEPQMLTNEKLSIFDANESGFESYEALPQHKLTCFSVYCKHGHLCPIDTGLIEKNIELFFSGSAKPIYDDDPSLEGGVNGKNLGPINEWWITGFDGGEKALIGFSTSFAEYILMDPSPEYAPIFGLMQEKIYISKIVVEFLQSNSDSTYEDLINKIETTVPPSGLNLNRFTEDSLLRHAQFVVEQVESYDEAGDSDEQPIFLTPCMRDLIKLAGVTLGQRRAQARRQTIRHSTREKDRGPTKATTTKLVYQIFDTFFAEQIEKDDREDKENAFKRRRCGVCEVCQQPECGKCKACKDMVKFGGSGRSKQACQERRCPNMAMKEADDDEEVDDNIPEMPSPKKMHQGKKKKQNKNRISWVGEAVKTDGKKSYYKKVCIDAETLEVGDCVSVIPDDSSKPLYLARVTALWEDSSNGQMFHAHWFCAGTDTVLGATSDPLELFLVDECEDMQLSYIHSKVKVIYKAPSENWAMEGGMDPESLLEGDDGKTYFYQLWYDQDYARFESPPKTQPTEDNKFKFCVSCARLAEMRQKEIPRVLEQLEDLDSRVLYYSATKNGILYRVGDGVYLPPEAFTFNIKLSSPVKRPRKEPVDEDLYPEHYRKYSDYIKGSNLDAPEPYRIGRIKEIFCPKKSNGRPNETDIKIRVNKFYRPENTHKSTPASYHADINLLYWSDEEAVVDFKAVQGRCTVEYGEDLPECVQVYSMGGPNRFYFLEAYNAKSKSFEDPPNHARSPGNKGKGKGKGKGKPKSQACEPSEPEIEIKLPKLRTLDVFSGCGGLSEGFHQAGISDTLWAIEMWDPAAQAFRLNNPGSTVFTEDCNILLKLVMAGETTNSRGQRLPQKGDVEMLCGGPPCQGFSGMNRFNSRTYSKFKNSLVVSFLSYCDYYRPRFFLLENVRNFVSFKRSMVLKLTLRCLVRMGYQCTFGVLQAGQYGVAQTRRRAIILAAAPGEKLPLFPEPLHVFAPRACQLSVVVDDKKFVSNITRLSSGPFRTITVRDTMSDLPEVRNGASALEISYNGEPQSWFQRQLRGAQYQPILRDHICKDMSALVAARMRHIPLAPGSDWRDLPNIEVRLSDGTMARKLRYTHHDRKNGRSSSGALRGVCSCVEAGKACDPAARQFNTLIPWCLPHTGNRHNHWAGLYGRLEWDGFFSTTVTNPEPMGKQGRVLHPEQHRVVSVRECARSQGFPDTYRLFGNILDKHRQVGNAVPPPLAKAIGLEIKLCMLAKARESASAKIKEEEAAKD

THLE-2 = assay: Cytotoxicity against human THLE-2 cells assessed as decrease in cell viability measured after 72 hrs by Vialight-plus cell proliferation assay; type: cell-based; details: thle-2, 72 h
Outline: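 Human THLE-2 cells exposed to compound for 72 h. Cytotoxicity reported as LC50 and pLC50, averaged from at least two independent experiments on different days.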

[4] = Permeability of the compound in PBS/EtOH buffer (70:30) incubated for 18 hrs by UV plate reader based PAMPA assay; type: ADME; details: read-out: permeability
MM1.S = assay: Antiproliferative activity against human MM1.S cells assessed as inhibition of cell proliferation measured up to 72 hrs by CellTiter96 Aqueous one reagent based assay; type: functional
[5] = time hrs <=72, read-out: pGI50 (converted)

| IC50 [1] [nM] | IC50 (Histone deacetylase 1) [nM] | IC50 [2] [nM] | IC50 [3] [nM] | Structure (SMILES) | LC50 (THLE-2) [nM] | pLC50 (THLE-2) | Papp at 18 h [4] [×10⁻⁶ cm/s] | GI50 (MM1.S; time hrs <=72, read-out: GI50) [nM] | GI50 (MM1.S; [5]) [nM] |
| --- | --- | --- | --- | --- | --- | --- | --- | --- | --- |
| 1650 | 3320 | 9620 | 2270 | COc1cc2c(NCc3ccc([C@H]4CC[C@H](C(=O)NO)CC4)cc3)cc(-c3ccc(C)o3)nc2cc1OCCCN1CCCC1 |  |  |  |  |  |
| 1920 | 115 | 351 | 1430 | COc1cc2c(NCc3ccc([C@H]4CC[C@@H](C(=O)NO)CC4)cc3)cc(-c3ccc(C)o3)nc2cc1OCCCN1CCCC1 |  |  |  |  |  |
| > 10000 | 5 | 126 | > 10000 | COc1cc2nc(-c3cc(C)oc3C)cc(NCC3CCN(c4ncc(C(=O)NO)cn4)CC3)c2cc1OC |  |  |  |  |  |
|  |  |  |  | Cc1[nH]c2ccccc2c1CCNCc1ccc(/C=C/C(=O)NO)cc1 [PANOBINOSTAT] | 22 | 7.66 | 1.42 | 8.9 | 8.91 |
| 38 | > 20000 | > 20000 | 566 | COc1cc2c(NCC3CCN(C4CCC(C(=O)NO)CC4)CC3)cc(-c3ccc(C)o3)nc2cc1OCCCN1CCCC1 (stereo not drawn) |  |  |  |  |  |
| 3100 | 34 | 122 | 2760 | COc1cc2c(NCC3CCC(c4ccc(C(=O)NO)cc4)CC3)cc(-c3ccc(C)o3)nc2cc1OCCCN1CCCC1 (stereo not drawn) |  |  |  |  |  |
| > 10000 | 17 | 1260 | > 10000 | COc1cc2nc(-c3ccc(C)s3)cc(NCC3CCN(c4ncc(C(=O)NO)cn4)CC3)c2cc1OC |  |  |  |  |  |
| > 10000 | 87 | 204 | > 10000 | COc1cc2nc(-c3ccc(C)o3)cc(NCc3ccc(C(=O)NO)cn3)c2cc1OC |  |  |  |  |  |
| > 10000 | 396 | 2890 | 2660 | COc1cc2nc(-c3ccc(C)o3)cc(N[C@H]3CC[C@@H](C(=O)NO)CC3)c2cc1OC |  |  |  |  |  |
| > 10000 |  |  | > 10000 | O=C(CCCCCCC(=O)Nc1ccccc1)NO [VORINOSTAT] |  |  |  |  |  |
| > 10000 | 3 | 230 | > 10000 | COc1cc2nc(-c3ccccc3)cc(NCC3CCN(c4ncc(C(=O)NO)cn4)CC3)c2cc1OC |  |  |  |  |  |
| > 10000 | 144 | 465 | 8410 | COc1cc2nc(-c3ccc(C)o3)cc(NCC3CCN(c4ccc(C(=O)NO)cn4)CC3)c2cc1OC |  |  |  |  |  |
| > 10000 | > 4000 | > 20000 | 4180 | COc1cc2nc(-c3ccc(C)o3)cc(N[C@H]3CC[C@H](C(=O)NO)CC3)c2cc1OC |  |  |  |  |  |
| 7.2 | 3 | 253 | > 10000 | COc1cc2nc(C)cc(NCC3CCN(c4ncc(C(=O)NO)cn4)CC3)c2cc1OC |  |  |  |  |  |
| > 10000 | 3 | 234 | > 10000 | COc1cc2nc(N3CCCCC3)cc(NCC3CCN(c4ncc(C(=O)NO)cn4)CC3)c2cc1OC |  |  |  |  |  |

| Structure (SMILES) | IC50 [1] [nM] | IC50 (Histone deacetylase 1) [nM] | IC50 [2] [nM] | IC50 [3] [nM] | LC50 (THLE-2) [nM] | pLC50 (THLE-2) | Papp at 18 h [4] [×10⁻⁶ cm/s] | GI50 (MM1.S; time hrs <=72, read-out: GI50) [nM] | GI50 (MM1.S; [5]) [nM] |
| --- | --- | --- | --- | --- | --- | --- | --- | --- | --- |
| COc1cc2nc(-c3ccc(C)o3)cc(NCC3CCN(C4CC(C(=O)NO)C4)CC3)c2cc1OC (stereo not drawn) | > 10000 | 453 | 3180 | 540 | 10410 | 4.98 | 0.068 | 1980 | 2000 |
| COc1cc2c(NC3CCN(Cc4ccc(C(=O)NO)cc4)CC3)cc(-c3ccc(C)o3)nc2cc1OCCCN1CCCC1 | 47 | 147 | 39 | 318 | 22050 | 4.66 |  | 4210 | 4170 |
| COc1cc2c(NCC3CCN(Cc4ccc(C(=O)NO)cc4)CC3)cc(-c3ccc(C)o3)nc2cc1OCCCN1CCCC1 | 46 | 524 | 53 | 167 | 3890 | 5.41 |  | 3570 | 3550 |
| COc1cc2c(NCC3CCN(c4ccc(C(=O)NO)cc4)CC3)cc(-c3ccc(C)o3)nc2cc1OCCCN1CCCC1 | 269 | 78 | 67 | 417 | 9700 | 5.01 | 0.05 | 3760 | 3720 |
| COc1cc2nc(C3CCCCC3)cc(NCC3CCN(c4ncc(C(=O)NO)cn4)CC3)c2cc1OC | > 10000 | 2 | 111 | > 10000 | 2298 | 5.64 | 0.21 | 195 | 195 |
| COc1cc2c(NC3CCN(c4ncc(C(=O)NO)cn4)CC3)cc(C)nc2cc1OCCCN1CCCC1 | 34 | 17 | 118 | 2040 | 33250 | 4.48 | 0.075 | > 10000 | > 10000 |
| COc1cc2c(NCC3CCN(c4ncc(C(=O)NO)cn4)CC3)cc(-c3ccc(C)o3)nc2cc1OCC1CCNCC1 | 2070 | 6 | 351 | 1140 | 19700 | 4.71 | 0.025 | > 10000 | > 10000 |
| COc1cc2c(NCC3CCN(c4ncc(C(=O)NO)cn4)CC3)cc(C)nc2cc1OCCCN1CCCC1 | 4 | 7 | 350 | 555 | > 100000 | < 4 |  | > 10000 | > 10000 |

From ChEMBL document CHEMBL4834403, “Design and Synthesis of Novel Epigenetic Inhibitors Targeting Histone Deacetylases, DNA Methyltransferase 1, and Lysine Methyltransferase G9a with In Vivo Efficacy in Multiple Myeloma” (J Med Chem, 2021)
